Rows were chosen to be rich in hits. Some 4.3% of all compounds tested hit in one or more screens of this group.
PREPL inhibitor: human PREPL enzyme inhibition | Q4J6C6 | recombinant PREPL, fluorescence polarization activity-based probe | inhibition, % at 5.96 µM | 320,000 compounds, 0.68% hits | AID 2751; in the data active means inhibition above about 43%
RBBP9 inh: blocks human serine hydrolase RBBP9 | recombinant RBBP9, FP-Rh probe fluorescence polarization | inhibition, % at 7.94 µM | 220,000 compounds, 0.2% hits | AID 1515;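 active means inhibition above the campaign mean of all tested compounds plus 3 SD, cut at about 14% in these data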
Target sequence (O75884 whole entry, looked up): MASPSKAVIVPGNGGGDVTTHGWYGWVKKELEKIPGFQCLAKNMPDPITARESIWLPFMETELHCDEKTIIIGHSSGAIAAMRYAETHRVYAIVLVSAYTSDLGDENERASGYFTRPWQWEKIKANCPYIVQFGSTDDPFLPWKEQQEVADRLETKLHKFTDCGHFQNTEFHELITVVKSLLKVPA
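System: RBBP9 protein / Quantity: 2.5 µM RBBP9 dispensing solution, before mixing / Also added: Serine-hydrolase probe FP-Rh, 375 nM pre-mixing / Dosing: 7.94 µM single dose, 0.794% DMSO / Timing: enzyme-compound preincubation 30 min, then probe labeling 45 min, 25 °C / Signal: FP readout at 525/598 nm / Controls: DMSO-treated enzyme wells and wells lacking RBBP9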
ALR H2O2 inh: human ALR oxidase inhibition via reduced H2O2; AID 485317; P55789; 290,000 compounds, 3.8% hits; inhibition, % (concentration not given with the values); purified ALR, DTT oxidation, H2O2 HRP-luminol luminescence;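 active means mean replicate inhibition above about 79%, with every replicate also reaching it, limit read from the data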
UBC13 polyUb: human UBC13 polyubiquitination inhibition; UBC13 polyubiquitin chain formation, TR-FRET; inhibition, % at 20 µM; 330,000 compounds, 0.47% hits; AID 485273; in the data active means inhibition above about 45%, passing the limit was not always enough
Target sequence (P61088 whole entry, looked up): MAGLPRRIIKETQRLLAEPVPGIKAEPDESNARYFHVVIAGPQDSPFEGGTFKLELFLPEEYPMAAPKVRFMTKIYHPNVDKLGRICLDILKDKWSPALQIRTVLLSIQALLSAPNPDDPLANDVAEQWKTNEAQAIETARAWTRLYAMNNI
SUMO HTRF inh: SUMOylation inhibition. HTRF SUMOylation assay, SAE1/SAE2 + UBC9, in vitro. inhibition, % at 35 µM. 290,000 compounds, 0.36% hits; in the data active means inhibition above about 50%, passing the limit was not always enough
Rin1-Abl PPI inh: human Rin1-Abl interaction inhibition; 360,000 compounds, 0.4% hits; inhibition, % at 7.35 µM; TR-FRET Rin1/Abl binding, biochemical; AID 588664; in the data active means inhibition above about 5%, passing the limit was not always enough
Hits are given with their value; n = inactive; x = no result given.

SMILES	PREPL inhibitor	RBBP9 inh	ALR H2O2 inh	UBC13 polyUb	SUMO HTRF inh	Rin1-Abl PPI inh
O=C(CSc1ccsc1[N+](=O)[O-])N1CCN(c2ccc(Cl)cc2)CC1	44	n	n	n	n	n
O=C(O)c1cc(NCc2ccc(F)cc2)ccc1N1CCOCC1	n	n	97	n	n	n
COc1ccc(NC(=O)CCl)cn1	n	n	x	n	83	x
CCOc1cccc2cc(-c3nnc(NCc4ccco4)s3)c(=O)oc12	n	n	n	n	61	n
O=C(Nc1ccc2snnc2c1)N1CCN(c2ccccc2)CC1	n	n	99	n	n	n
COc1ccc(-n2c(=S)[nH]c3cc(C(=O)NC4CCCCC4)ccc3c2=O)c(OC)c1	n	n	91	n	n	n
O=C(NCCN1CCN(c2ccccc2)CC1)C1(S(=O)(=O)c2ccc(Cl)cc2)CC1	n	n	99	n	n	n
O=C1CC(Nc2ccccc2)C(=O)N1c1ccc(N2CCOCC2)cc1 (stereo unspecified)	n	n	n	n	n	n
CC(=O)Nc1cc(-c2cccc(C(=O)NCCO)c2)cn2c(-c3cccc(C(F)(F)F)c3)cnc12	x	x	x	x	x	n
CCc1nc2c(OCCOc3ccc(F)cc3)cccn2c1N(C)C(=O)c1ccco1	x	x	x	x	x	n
Cc1cc(Nc2ccccc2)n(-c2nc3ccccc3[nH]2)n1	n	n	n	n	n	n
S=c1[nH]nc(Cc2sc(-c3ccccc3)nc2-c2ccccc2)o1	n	n	98.1	n	n	n
COc1ccccc1C(=O)Nc1ccc2ccccc2c1	n	x	n	n	x	n
Oc1c(CNc2ccccc2)cc(COCc2ccccc2)c2cccnc12	n	x	x	n	x	n
Nc1ccccc1Nc1cccc(C(F)(F)F)c1	n	n	n	n	n	n
CC(/C=N/NC(=O)c1ccccc1C)=C\c1ccccc1	n	x	n	n	x	n
Nc1ccc(S(=O)(=O)c2ccc(Cl)cc2)cc1	n	n	n	n	n	n
Cc1ccc(C)c(N2CCN(C(=O)CCS(=O)(=O)c3ccc4c(c3)CCN4C(=O)C3CC3)CC2)c1	n	x	n	n	n	n
CCN1C(=O)/C(=C/N(C)C)c2ccccc21	n	n	99	n	n	n
COc1ccccc1C(=O)NCCN1CCN(c2ccccc2)CC1	n	x	97	n	n	n
O=S(=O)(c1ccc(Br)s1)N1CCC(Cc2ccccc2)CC1	n	n	n	n	n	n
CCc1nc2ccccc2c(=O)n1NC(=O)c1c(O)c2ccccc2[nH]c1=O	n	n	n	n	n	n
CCN(CCCNS(=O)(=O)c1ccc2c(c1)CCN2C(C)=O)c1cccc(C)c1	n	n	97	n	n	n
O=C(c1ccc(Br)o1)N1CCN=C1SCc1cccnc1	n	n	100	n	n	n
COc1ccc(C(CNC(=O)c2cc3c(s2)CCC(C)C3)N2CCOCC2)cc1 (stereo unspecified)	n	x	n	n	x	n
SMILES	PREPL inhibitor	RBBP9 inh	ALR H2O2 inh	UBC13 polyUb	SUMO HTRF inh	Rin1-Abl PPI inh
CN(C)c1ccc(CN(C(=O)/C=C/c2ccco2)C2CCS(=O)(=O)C2)cc1 (stereo unspecified)	n	n	86	n	n	n
N#Cc1c(-c2ccco2)cc(-c2ccccc2)[nH]c1=O	n	n	n	n	n	n
Cc1ccc(N2CCCC2=O)cc1S(=O)(=O)N1CCOCC1	n	x	n	n	n	n
COc1ccc(C(=O)Nn2c(SCc3cccc([N+](=O)[O-])c3)nc3ccccc3c2=O)cc1	n	n	n	n	n	n
CCCCC(c1nc2ccccc2[nH]1)n1c(-c2ccccc2)nc2ccccc21 (stereo unspecified)	x	x	x	x	x	n
CC(C)(C)c1ccc(-n2ncc3c2CCCC3NC(=O)c2ccco2)cc1 (stereo unspecified)	x	x	x	x	x	n
CCCCOc1cccc(C(=O)Nc2ccc(S(=O)(=O)Nc3nnc(CC)s3)cc2)c1	n	x	97	n	n	n
Cn1c(=O)c([N+](=O)[O-])c(N2CCN(Cc3ccc4c(c3)OCO4)CC2)c2ccccc21	n	n	n	n	n	n

Bioassay records (PubChem BioAssay)
